The text below walks through data of ChEMBL document CHEMBL5705900, “PF-06463922 is a potent and selective next-generation ROS1/ALK inhibitor capable of blocking crizotinib-resistant ROS1 mutations” (Proc Natl Acad Sci U S A, 2015).

Each structure is given as a SMILES string. Activity calls are given as the source filed them. The calls are words filed in the database; no cut-off is given here.

Assay [1] has as its target T1, Proto-oncogene tyrosine-protein kinase ROS (Homo sapiens, UniProt P08922). Nature of the assay: Inhibition of recombinant human ROS1 in presence of ATP by microfluidic mobility shift assay. Conditions: dose 0.001-1000 nM.
Assay [2] deals with HCC78. Nature of the assay: Antiproliferative activity against human HCC78 cells harboring SLC34A2-ROS1 fusion protein assessed as reduction in cell viability incubated for 72 hrs by CellTiter-Glo assay. Format: functional, cell-based. As to conditions: HCC78, 72 h. The method in brief:
(§1)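 HCC78 NSCLC cells seeded in growth medium with 10% FBS, cultured overnight at 37 °C, then exposed to serial compound dilutions for 72 h at 37 °C. Relative cell number read by CellTiter-Glo luminescence; IC50 from four-parameter concentration-response curve fit.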
(In general: In ATP-based viability assays light output follows the ATP content of the culture.)

The target in assay [3] is T2, H-2 class II histocompatibility antigen gamma chain/Proto-oncogene tyrosine-protein kinase ROS (Mus musculus, UniProt Q78DX7). Nature of the assay: Inhibition of CD74-ROS1 expressed in mouse NIH3T3 cells assessed as inhibition of phosphorylated ROS1 incubated for 1 hr by ELISA analysis. The assay is classed as cell-based. Summed up:
(§2)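 Cells seeded in growth medium with 0.5% serum and incubated overnight; compounds diluted in serum-free medium, added for 1 h, then medium aspirated. Lysates assayed for phospho-ROS1 (Tyr2274) by sandwich ELISA. IC50 from four-parameter concentration-response curve fit. Engineered lines made by retroviral transduction (pMSCV) with puromycin or hygromycin selection for 5 d.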

Assay [4] concerns the target Proto-oncogene tyrosine-protein kinase ROS (Homo sapiens, UniProt P08922, L2026M). Nature of the assay: Binding affinity to recombinant human ROS1 L2026M mutant assessed as inhibition constant in presence of ATP by microfluidic mobility shift assay.
The test system of assay [5] is Proto-oncogene tyrosine-protein kinase ROS (Homo sapiens), P08922 [G2032R]. Briefly: Inhibition of recombinant human ROS1 G2032R mutant in presence of ATP by microfluidic mobility shift assay. As to conditions: dose 0.001-1000 nM.
The test system of assay [6] is Proto-oncogene tyrosine-protein kinase ROS (Homo sapiens), P08922 [L2026M]. Nature of the assay: Inhibition of recombinant human ROS1 L2026M mutant in presence of ATP by microfluidic mobility shift assay. Conditions: dose 0.001-1000 nM.
Assay [7] deals with T1, Proto-oncogene tyrosine-protein kinase ROS. Nature of the assay: Binding affinity to recombinant human ROS1 assessed as inhibition constant in presence of ATP by microfluidic mobility shift assay.
For assay [8], the system named is HCC78. Briefly: Antiproliferative activity against human HCC78 cells assessed as reduction in cell viability incubated for 72 hrs by CellTiter-Glo assay. The assay is classed as functional, cell-based. As to conditions: HCC78, 72 h. The method in brief:
as §1

In assay [9] the target is SLC34A2-ROS1 (Homo sapiens, UniProt P08922). Nature of the assay: Inhibition of SLC34A2-ROS1 fusion protein expressed in human HCC78 cells assessed as inhibition of phosphorylated ROS1 incubated for 1 hr by ELISA analysis. The assay is classed as cell-based. (In general: In an ELISA, binding on a coated surface is turned into a signal by an enzyme label.)
The test system of assay [10] is BaF3. Briefly: Antiproliferative activity against mouse BaF3 cells harboring CD74-ROS1 L2026M mutant assessed as reduction in cell viability incubated for 72 hrs by CellTiter-Glo assay. As to conditions: BaF3, 72 h. The assay is classed as functional, cell-based. The method in brief: (§3)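 BaF3 cells engineered by pMSCV retroviral transduction (puromycin or hygromycin selection, 5 d, pooled populations) with CD74-ROS1 fusion variants. Seeded in growth medium with 10% FBS overnight at 37 °C, then serial compound dilutions for 72 h at 37 °C. CellTiter-Glo for relative cell number; IC50 by four-parameter curve fit.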

For assay [11], the target named is T3, Golgi-associated PDZ and coiled-coil motif-containing protein/Proto-oncogene tyrosine-protein kinase ROS (Mus musculus, UniProt Q78DX7). Briefly: Inhibition of FIG-ROS1 short isoform fusion protein expressed in mouse NIH3T3 cells assessed as inhibition of phosphorylated ROS1 incubated for 1 hr by ELISA analysis. Format: cell-based. The method in brief:
as §2

Assay [12] concerns BaF3. Nature of the assay: cells. As to conditions: Mus musculus, BaF3, 72 h.
The nature of assay [13]: Inhibition of CD74-ROS1 G2032R mutant expressed in mouse BaF3 cells assessed as inhibition of phosphorylated ROS1 incubated for 1 hr by ELISA analysis. Format: cell-based. As to conditions: BaF3, 1 h. The method in brief: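 BaF3 cells retrovirally engineered to express CD74-ROS1 G2032R, seeded in growth medium with 0.5% serum overnight. Compounds diluted in serum-free medium, added for 1 h, then aspirated. Lysates assayed for phospho-ROS1 (Tyr2274) by sandwich ELISA; IC50 from four-parameter concentration-response curve fit.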

Assay [14] can be described thus: Inhibition of CD74-ROS1 L2026M mutant expressed in mouse BaF3 cells assessed as inhibition of phosphorylated ROS1 incubated for 1 hr by ELISA analysis. As to conditions: BaF3, 1 h. Format: cell-based.
For assay [15], the system named is BaF3. Briefly: Antiproliferative activity against mouse BaF3 cells harboring CD74-ROS1 G2032R mutant assessed as reduction in cell viability incubated for 72 hrs by CellTiter-Glo assay. Format: functional, cell-based. Conditions: BaF3, 72 h. Summed up: as §3
For assay [16], the target named is T3, Golgi-associated PDZ and coiled-coil motif-containing protein/Proto-oncogene tyrosine-protein kinase ROS. Nature of the assay: Inhibition of FIG-ROS1 long isoform fusion protein expressed in mouse NIH3T3 cells assessed as inhibition of phosphorylated ROS1 incubated for 1 hr by ELISA analysis. Format: cell-based. Summed up:
as §2

The subject of assay [17] is Proto-oncogene tyrosine-protein kinase ROS (Homo sapiens), P08922 [G2032R]. Nature of the assay: Binding affinity to recombinant human ROS1 G2032R mutant assessed as inhibition constant in presence of ATP by microfluidic mobility shift assay.
The target in assay [18] is T2, H-2 class II histocompatibility antigen gamma chain/Proto-oncogene tyrosine-protein kinase ROS. Briefly: Inhibition of CD74-ROS1 expressed in mouse BaF3 cells assessed as inhibition of phosphorylated ROS1 incubated for 1 hr by ELISA analysis. The assay is classed as cell-based. The method in brief:
as §2

Chain of Proto-oncogene tyrosine-protein kinase ROS (Homo sapiens), P08922 [L2026M] (P08922 whole entry L2026M): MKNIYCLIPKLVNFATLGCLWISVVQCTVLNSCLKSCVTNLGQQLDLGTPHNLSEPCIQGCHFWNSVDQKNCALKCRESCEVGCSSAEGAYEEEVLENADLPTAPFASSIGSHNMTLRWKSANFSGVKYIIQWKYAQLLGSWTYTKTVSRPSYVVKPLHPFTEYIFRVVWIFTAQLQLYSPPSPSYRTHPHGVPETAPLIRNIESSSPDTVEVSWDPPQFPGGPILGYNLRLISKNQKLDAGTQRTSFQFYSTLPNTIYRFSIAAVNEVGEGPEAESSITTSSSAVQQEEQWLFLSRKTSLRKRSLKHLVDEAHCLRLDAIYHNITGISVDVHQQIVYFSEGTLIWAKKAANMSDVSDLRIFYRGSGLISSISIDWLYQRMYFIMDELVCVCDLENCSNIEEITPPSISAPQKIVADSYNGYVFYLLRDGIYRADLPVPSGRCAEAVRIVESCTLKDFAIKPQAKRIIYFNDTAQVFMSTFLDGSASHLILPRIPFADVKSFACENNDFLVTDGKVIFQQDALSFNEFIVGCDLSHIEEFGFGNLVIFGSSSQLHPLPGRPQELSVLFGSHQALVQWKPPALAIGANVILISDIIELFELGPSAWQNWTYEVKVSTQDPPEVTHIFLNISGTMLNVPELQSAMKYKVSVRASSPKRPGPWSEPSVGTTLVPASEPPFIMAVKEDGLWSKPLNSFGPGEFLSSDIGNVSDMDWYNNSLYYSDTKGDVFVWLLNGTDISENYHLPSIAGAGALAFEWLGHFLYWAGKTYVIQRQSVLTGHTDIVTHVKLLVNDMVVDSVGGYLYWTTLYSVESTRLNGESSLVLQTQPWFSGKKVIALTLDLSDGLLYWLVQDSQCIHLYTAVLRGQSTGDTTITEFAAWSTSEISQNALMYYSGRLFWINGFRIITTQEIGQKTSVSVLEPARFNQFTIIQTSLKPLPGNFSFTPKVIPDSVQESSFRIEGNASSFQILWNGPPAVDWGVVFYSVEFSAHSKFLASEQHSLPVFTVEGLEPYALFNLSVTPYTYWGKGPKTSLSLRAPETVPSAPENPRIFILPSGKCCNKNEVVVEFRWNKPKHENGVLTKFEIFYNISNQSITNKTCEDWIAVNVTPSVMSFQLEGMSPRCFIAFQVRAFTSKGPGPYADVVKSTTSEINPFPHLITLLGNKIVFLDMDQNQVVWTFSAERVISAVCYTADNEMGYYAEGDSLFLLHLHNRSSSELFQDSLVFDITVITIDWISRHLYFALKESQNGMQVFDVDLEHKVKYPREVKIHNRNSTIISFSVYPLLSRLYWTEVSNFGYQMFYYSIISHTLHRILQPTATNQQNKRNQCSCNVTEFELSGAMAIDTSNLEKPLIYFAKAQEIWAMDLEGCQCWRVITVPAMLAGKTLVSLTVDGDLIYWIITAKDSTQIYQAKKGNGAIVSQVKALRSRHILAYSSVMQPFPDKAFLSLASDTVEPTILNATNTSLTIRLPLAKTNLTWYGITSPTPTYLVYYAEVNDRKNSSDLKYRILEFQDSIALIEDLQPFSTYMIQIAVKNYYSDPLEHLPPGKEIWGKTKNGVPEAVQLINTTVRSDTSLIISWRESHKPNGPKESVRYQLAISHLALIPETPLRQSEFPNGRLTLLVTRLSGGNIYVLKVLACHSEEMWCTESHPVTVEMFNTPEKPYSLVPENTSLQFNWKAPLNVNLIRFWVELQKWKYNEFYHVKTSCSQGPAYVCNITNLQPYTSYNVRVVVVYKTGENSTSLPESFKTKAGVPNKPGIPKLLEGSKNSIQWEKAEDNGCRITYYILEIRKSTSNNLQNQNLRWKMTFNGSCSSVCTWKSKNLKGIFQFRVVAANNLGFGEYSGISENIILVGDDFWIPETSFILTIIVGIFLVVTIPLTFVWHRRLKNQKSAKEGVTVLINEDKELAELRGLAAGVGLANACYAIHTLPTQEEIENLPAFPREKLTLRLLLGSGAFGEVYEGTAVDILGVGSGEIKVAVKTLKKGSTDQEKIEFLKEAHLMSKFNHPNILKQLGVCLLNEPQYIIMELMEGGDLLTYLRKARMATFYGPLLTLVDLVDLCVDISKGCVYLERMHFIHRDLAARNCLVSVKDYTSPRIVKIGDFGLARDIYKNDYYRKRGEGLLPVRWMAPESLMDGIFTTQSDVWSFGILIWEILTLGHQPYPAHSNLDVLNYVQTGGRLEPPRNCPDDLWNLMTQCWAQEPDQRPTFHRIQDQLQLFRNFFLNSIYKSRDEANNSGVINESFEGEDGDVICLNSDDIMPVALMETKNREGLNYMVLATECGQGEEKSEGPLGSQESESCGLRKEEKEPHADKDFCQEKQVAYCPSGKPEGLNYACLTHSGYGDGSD
Chain of Proto-oncogene tyrosine-protein kinase ROS (Homo sapiens), P08922 [G2032R] (P08922 whole entry G2032R): as the sequence (P08922 whole entry L2026M) above, with M2026L, G2032R counted along it
T1 sequence (P08922 whole entry, the tested form may be a part): as the sequence (P08922 whole entry L2026M) above, with M2026L counted along it
T2 sequence (Q78DX7 whole entry): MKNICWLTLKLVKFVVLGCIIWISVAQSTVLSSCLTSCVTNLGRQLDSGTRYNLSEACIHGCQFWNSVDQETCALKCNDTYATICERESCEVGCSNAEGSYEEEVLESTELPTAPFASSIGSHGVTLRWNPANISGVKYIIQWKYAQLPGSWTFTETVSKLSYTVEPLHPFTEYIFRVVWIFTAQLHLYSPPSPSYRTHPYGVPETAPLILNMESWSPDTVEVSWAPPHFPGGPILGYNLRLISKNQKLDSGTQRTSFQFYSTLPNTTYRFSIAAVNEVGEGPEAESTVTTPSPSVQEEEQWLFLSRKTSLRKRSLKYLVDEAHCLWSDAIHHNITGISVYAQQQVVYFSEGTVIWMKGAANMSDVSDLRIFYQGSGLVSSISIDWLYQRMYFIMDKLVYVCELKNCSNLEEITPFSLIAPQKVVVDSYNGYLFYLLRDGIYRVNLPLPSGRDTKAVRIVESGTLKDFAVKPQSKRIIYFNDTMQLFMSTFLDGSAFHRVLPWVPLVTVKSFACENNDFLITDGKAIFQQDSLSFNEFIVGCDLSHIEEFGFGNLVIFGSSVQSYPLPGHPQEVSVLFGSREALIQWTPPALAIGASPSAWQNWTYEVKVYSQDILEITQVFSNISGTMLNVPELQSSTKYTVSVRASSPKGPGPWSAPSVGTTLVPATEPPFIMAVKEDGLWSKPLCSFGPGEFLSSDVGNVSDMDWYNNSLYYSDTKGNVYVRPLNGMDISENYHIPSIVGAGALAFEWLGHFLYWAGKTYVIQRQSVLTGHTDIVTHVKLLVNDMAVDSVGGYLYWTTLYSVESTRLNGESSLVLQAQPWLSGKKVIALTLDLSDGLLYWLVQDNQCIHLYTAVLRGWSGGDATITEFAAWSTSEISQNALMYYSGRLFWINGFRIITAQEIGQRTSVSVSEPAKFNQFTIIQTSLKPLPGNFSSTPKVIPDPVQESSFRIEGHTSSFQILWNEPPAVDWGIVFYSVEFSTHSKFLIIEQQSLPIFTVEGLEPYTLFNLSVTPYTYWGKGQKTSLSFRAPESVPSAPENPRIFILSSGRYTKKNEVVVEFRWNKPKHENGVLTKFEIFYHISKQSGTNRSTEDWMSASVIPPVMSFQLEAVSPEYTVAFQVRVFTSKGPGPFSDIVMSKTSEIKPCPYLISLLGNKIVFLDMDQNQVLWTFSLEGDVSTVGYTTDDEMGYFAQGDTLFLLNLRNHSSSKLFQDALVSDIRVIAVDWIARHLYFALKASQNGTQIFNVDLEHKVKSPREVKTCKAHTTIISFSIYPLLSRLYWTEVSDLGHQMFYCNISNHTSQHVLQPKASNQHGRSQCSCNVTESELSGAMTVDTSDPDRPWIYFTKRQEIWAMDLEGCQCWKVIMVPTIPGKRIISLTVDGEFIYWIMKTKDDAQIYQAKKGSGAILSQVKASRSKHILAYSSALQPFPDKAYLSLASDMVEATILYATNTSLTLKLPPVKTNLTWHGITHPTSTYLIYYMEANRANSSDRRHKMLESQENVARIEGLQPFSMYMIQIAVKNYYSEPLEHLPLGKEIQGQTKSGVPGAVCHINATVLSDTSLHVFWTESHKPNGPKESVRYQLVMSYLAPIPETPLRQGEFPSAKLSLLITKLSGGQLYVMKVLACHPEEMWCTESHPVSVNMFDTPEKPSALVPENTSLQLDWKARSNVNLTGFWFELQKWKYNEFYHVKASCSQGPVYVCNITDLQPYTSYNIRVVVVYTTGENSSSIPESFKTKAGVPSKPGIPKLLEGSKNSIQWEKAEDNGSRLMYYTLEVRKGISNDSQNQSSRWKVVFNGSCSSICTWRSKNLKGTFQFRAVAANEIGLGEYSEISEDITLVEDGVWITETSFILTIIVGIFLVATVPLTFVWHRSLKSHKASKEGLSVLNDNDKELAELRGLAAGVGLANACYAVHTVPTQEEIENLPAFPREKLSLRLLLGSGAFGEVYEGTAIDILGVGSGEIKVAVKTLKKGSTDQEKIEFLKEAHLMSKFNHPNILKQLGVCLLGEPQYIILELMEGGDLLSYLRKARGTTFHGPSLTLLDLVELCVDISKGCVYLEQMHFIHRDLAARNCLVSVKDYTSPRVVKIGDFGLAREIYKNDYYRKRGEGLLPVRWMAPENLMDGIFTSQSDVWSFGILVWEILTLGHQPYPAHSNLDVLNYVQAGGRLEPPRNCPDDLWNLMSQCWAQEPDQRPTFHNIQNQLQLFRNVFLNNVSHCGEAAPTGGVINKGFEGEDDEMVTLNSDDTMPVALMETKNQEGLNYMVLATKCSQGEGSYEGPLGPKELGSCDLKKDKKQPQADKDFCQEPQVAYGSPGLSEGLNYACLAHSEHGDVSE
T2 sequence (P04441 whole entry, further chain): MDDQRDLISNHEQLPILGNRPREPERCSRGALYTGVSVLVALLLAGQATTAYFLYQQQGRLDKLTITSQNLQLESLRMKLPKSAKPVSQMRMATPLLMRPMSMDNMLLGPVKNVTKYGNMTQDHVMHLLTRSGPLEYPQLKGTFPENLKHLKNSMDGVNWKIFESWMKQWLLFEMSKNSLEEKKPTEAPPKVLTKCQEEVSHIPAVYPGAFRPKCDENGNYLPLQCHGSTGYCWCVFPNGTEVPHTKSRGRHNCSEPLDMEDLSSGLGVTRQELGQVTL
T3 sequence (Q78DX7 whole entry, other chains not shown, the tested form may be a part, canonical isoform): as the sequence (Q78DX7 whole entry) above

Turning to `CCc1cc2c(cc1N1CCC(N3CCOCC3)CC1)C(C)(C)c1[nH]c3cc(C#N)ccc3c1C2=O` [ALECTINIB], the inhibition entry in assay [1] and in assay [6] was “Dose-Dependent Effect” each time. Moreover, the IC50 (commonly the midpoint of a concentration-inhibition curve) in assay [2] was greater than 10000 nM; in [3] it was greater than 5000 nM; in assay [8], greater than 1000 nM; in [9], greater than 1000 nM; in assay [10], greater than 2000 nM; in assay [11], greater than 5000 nM. Also, the IC50 in assay [12] is greater than 2000 nM; in [13], greater than 10000 nM; in assay [14], greater than 10000 nM; in assay [15] it was greater than 2000 nM; in [16], greater than 5000 nM; in assay [18], greater than 10000 nM. Also, the Ki (as a rule, the equilibrium dissociation constant of an inhibitor or competing ligand from its target) in [4] came to 2000 nM; in [7], 2400 nM. Moreover, the inhibition result in assay [5] was “inactive”. The Kis in assay [17] is greater than 3000 nM.
For `COc1cc2nccc(Oc3ccc(NC(=O)C4(C(=O)Nc5ccc(F)cc5)CC4)cc3)c2cc1OC` [CABOZANTINIB], the IC50 in assay [10] stood at 1.1 nM; in [12] it was 2.3 nM; in assay [13] it was 6.4 nM; in [14], 1.4 nM; in [15], 1.3 nM; in assay [18] it was 1.5 nM.
For `Cc1cc(Nc2ncc(Cl)c(Nc3ccccc3S(=O)(=O)C(C)C)n2)c(OC(C)C)cc1C1CCNCC1` [CERITINIB], the inhibition entry in assay [1], in assay [5] and in assay [6] was “Dose-Dependent Effect” throughout. Further, the IC50 was 506 nM in [2]; 341 nM in [3]; 226 nM in [8]; 60 nM in [10]; 488 nM in [11]; 44 nM in [12]. Moreover, the IC50 in assay [13] was greater than 2000 nM; in assay [14], 70 nM; in assay [15] it was greater than 2000 nM; in [16], 304 nM; in assay [18], 71 nM.
On to `C[C@@H](Oc1cc(-c2cnn(C3CCNCC3)c2)cnc1N)c1c(Cl)ccc(F)c1Cl` [CRIZOTINIB], for which the inhibition result in assay [1], in assay [5] and in assay [6] was “Dose-Dependent Effect” in each case. Moreover, the IC50 was 21 nM in assay [2]; 11 nM in assay [3]; 47 nM in [8]; 259 nM in [10]; 60 nM in assay [11]; 18 nM in assay [12]. For the same molecule, the IC50 in assay [13] is greater than 5000 nM; in assay [15], greater than 2000 nM; in assay [16], 41 nM; in assay [18] it was 3.9 nM.
Take `COc1cc2c(Oc3ccc(NC(=O)C4(C(=O)Nc5ccc(F)cc5)CC4)cc3F)ccnc2cc1OCCCN1CCOCC1` [FORETINIB]: the inhibition entry in [1], in [5] and in assay [6] was “Dose-Dependent Effect” each time. Moreover, the IC50 in [2] was found to be 19 nM; in assay [3] it was 5.47 nM; in [8], 21 nM; in assay [10], 8.6 nM; in assay [11] it was 6.1 nM; in assay [12], 11 nM. Besides, the IC50 in [13] is 88 nM; in assay [15] it was 69 nM; in assay [16] it was 5.6 nM; in assay [18], 3.8 nM.
